Test results published in publication PMC8653953 (Cancer chemotherapy and pharmacology, 2021).
Read-outs that look alike come from different tables or passages of the source. Numbered stars: 1 amine (or outer) side, 2 acyl side, 3 side chain; on linkers, the order of the positions; unused ones are H or OH. Bridge positions count the residues as written; N and C are the ends. Square brackets hold non-standard residues; d marks the D form. Peptide text beside a SMILES is read from it. I, II: the chains in the order shown. Actinocin(9to1) = Cc1c2oc3c(C)ccc(C(=O)[*:1])c3nc-2c(C(=O)[*:2])c(N)c1=O; NMeV = CN[C@H](C(=O)O)C(C)C; Sar = CNCC(=O)O

Experiments:
[1] = test system: patients <17 years old; assay: Actinomycin-D target toxicities; format: in vivo, human; details: during the study
Procedure, shortened: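 Actinomycin-D given to patients in four age cohorts (<1, 1 to <3, 3 to <12, 12 to <17 years). Grade 3 ALT, AST, GGT elevation, sinusoidal obstructive syndrome, and grade 3 neutrophil or platelet decrease were reported weekly for 21 days after PK sampling. Only new-onset events or grade increases over baseline counted. Each toxicity was related to PK and demographics by univariate logistic regression, then backward-selection multivariate regression.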

[2] = format: in vivo, human
Procedure, shortened: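 Five 2.5 mL catheter samples (three-draw-flush) taken on one of two random schedules, 5 min to 48-168 h post-infusion. Sodium-heparin plasma was separated within 6 h and frozen. LC-MS/MS, LLOQ 0.5 ng/mL. Noncompartmental: k_z from the last 3 points; AUC by linear trapezoid plus Clast/k_z; CL = dose/AUC∞; Vz = dose/(k_z·AUC∞). Episodes were compared by paired two-sided t-test on log-transformed differences.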

[3] = test system: patients <17 years old; assay: Vincristine target toxicity; format: in vivo, human; details: greater than baseline; weekly for one month and monthly for 6 months from sampling
Procedure, shortened: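 Vincristine-treated patients in four age cohorts were graded for neuropathy by CTC v3 (before 10/1/10) or CTCAE 4.03. Assessed weekly for one month, then monthly for 6 months from PK sampling. Only new-onset events or grade increases over baseline after sampling counted. Incidence was related to PK parameters and demographics by univariate logistic regression, then backward-selection multivariate regression.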

[4] = patients (n = 17) with two episodes of sampling, ratio (95% CI), P=0.05

half-life ([2]; all ages, n=52 patients, median, CV 60%) [h]	Clearance ([2]; all ages, n=52 patients, median, CV 90%) [L/hr/m^2]	median AUC of the youngest group, lower than the oldest groups ([2]; children <1 year vs oldest groups, consistent with the difference in dose)	Clearance ([2]; all ages, n=132 patients, median, CV 67%) [L/hr/m^2]	half-life ([2]; all ages, n=132 patients, median, CV 73%) [h]	AUC ([2]; all ages, n=132 patients, median, CV 98%) [µg·h/mL]	clearance, ratio between two sampling episodes ([2]; patients (n = 17) with two episodes of sampling, ratio (95% CI), P=0.04)	CL/BSA, ratio between two sampling episodes [2, 4]	Vz/BSA, ratio between two sampling episodes [2, 4]	Structure (SMILES)	sinusoidal obstructive syndrome [1]	patients with grade 3 peripheral motor neuropathy [3]	patients with grade 3 peripheral sensory neuropathy [3]
25	4.6	approximately 50%							Cc1c2oc3c(C)ccc(C(=O)N[C@@H]4C(=O)N[C@H](C(C)C)C(=O)N5CCC[C@H]5C(=O)N(C)CC(=O)N(C)[C@@H](C(C)C)C(=O)O[C@@H]4C)c3nc-2c(C(=O)N[C@@H]2C(=O)N[C@H](C(C)C)C(=O)N3CCC[C@H]3C(=O)N(C)CC(=O)N(C)[C@@H](C(C)C)C(=O)O[C@@H]2C)c(N)c1=O [Actinomycin-D] (I: T[dV]P[Sar][NMeV] / II: T[dV]P[Sar][NMeV]; ester I:1-I:C, II:1-II:C; linker I:N-II:N via Actinocin(9to1))	No participant experienced sinusoidal obstructive syndrome		
			17.2	14.6	0.078	1.54 (1.03,2.31)	1.50 (0.99–2.25)	1.56 (0.99–2.46)	CC[C@]1(O)C[C@H]2CN(CCc3c([nH]c4ccccc34)[C@@](C(=O)OC)(c3cc4c(cc3OC)N(C=O)[C@H]3[C@@](O)(C(=O)OC)[C@H](OC(C)=O)[C@]5(CC)C=CCN6CC[C@]43[C@@H]65)C2)C1 [Vincristine]		four	four
